The test system of one assay is NCI-H460. Kind of assay: Cytotoxicity against human NCI-H460 cells after 72 hrs by MTT assay. In kind it is functional, cell-based. The following applies: NCI-H460, 72 h. The method, boiled down:
(§1)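 Metastatic human NSCLC lines H292 and H460, obtained from ATCC, were tested for viability by MTT assay following a previously published protocol. Cisplatin and doxorubicin served as positive controls. IC50 values are reported.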

A further assay deals with NCI-H292. Kind of assay: Cytotoxicity against human NCI-H292 cells after 72 hrs by MTT assay. The following applies: NCI-H292, 72 h. In kind it is functional, cell-based. A digest of the protocol:
as §1
On the technique in general: Tetrazolium assays rely on reduction of a dye to a coloured formazan, in cell work by metabolically active cells.

What is called IC50 is the point on the concentration scale where inhibition reaches its midpoint.

Structures are written as SMILES.

`COC1=C(C)C(=O)C2=C(C1=O)[C@@H]1[C@@H]3CC4=C(C(=O)C(OC)=C(C)C4=O)[C@H](CO)N3[C@@H](C#N)[C@@H](C2)N1C`: the IC50 amounted to 0.164 µM with NCI-H460 and 0.217 µM with NCI-H292.
Take `C/C=C(/C)C(=O)OC[C@H]1c2c(O)c(OC)c(C)c(OC(=O)/C=C/c3ccc(F)cc3)c2C[C@H]2[C@H]3C4=C(C[C@H]([C@H](C#N)N12)N3C)C(=O)C(C)=C(OC)C4=O`: the IC50 in the assay on NCI-H460 came to 0.017 µM; with NCI-H292 it was 0.063 µM.
As for `C/C=C(/C)C(=O)OC[C@H]1c2c(O)c(OC)c(C)c(OC=O)c2C[C@H]2[C@H]3C4=C(C[C@H]([C@H](C#N)N12)N3C)C(=O)C(C)=C(OC)C4=O`, the IC50 with NCI-H460 stood at 0.0097 µM; in the assay on NCI-H292 it was 0.012 µM.
For `C/C=C(/C)C(=O)OC[C@H]1c2c(O)c(OC)c(C)c(OC(=O)/C=C/c3cccnc3)c2C[C@H]2[C@H]3C4=C(C[C@H]([C@H](C#N)N12)N3C)C(=O)C(C)=C(OC)C4=O`, in that order: 0.052 µM and 0.057 µM.
For `C/C=C(/C)C(=O)OC[C@H]1c2c(O)c(OC)c(C)c(O)c2C[C@H]2[C@H]3c4c(O)c(OC)c(C)c(O)c4C[C@H]([C@H](C#N)N12)N3C`, in that order: 0.0011 µM and 0.0017 µM.
Take `C/C=C(/C)C(=O)OC[C@H]1c2c(O)c(OC)c(C)c(OC(=O)CCC)c2C[C@H]2[C@H]3C4=C(C[C@H]([C@H](C#N)N12)N3C)C(=O)C(C)=C(OC)C4=O`: the results for the IC50 with NCI-H460 and in the assay with NCI-H292 were 0.0056 µM and 0.0067 µM, respectively.
For `C/C=C(/C)C(=O)OC[C@H]1c2c(O)c(OC)c(C)c(OC(=O)c3ccc(Br)cc3)c2C[C@H]2[C@H]3C4=C(C[C@H]([C@H](C#N)N12)N3C)C(=O)C(C)=C(OC)C4=O`, in that order: 0.014 µM and 0.021 µM.
On to `C/C=C(/C)C(=O)OC[C@H]1c2c(O)c(OC)c(C)c(OC(=O)c3ccc4ncccc4c3)c2C[C@H]2[C@H]3C4=C(C[C@H]([C@H](C#N)N12)N3C)C(=O)C(C)=C(OC)C4=O`, for which the IC50 in the assay on NCI-H460 was 0.045 µM; in the assay on NCI-H292 it was 0.054 µM.
For `C/C=C(/C)C(=O)OC[C@H]1c2c(O)c(OC)c(C)c(OC(=O)CNC(=O)OC(C)(C)C)c2C[C@H]2[C@H]3C4=C(C[C@H]([C@H](C#N)N12)N3C)C(=O)C(C)=C(OC)C4=O`, in that order: 0.006 µM and 0.01 µM.
For `C/C=C(/C)C(=O)OC[C@H]1c2c(O)c(OC)c(C)c(OC(=O)/C=C/c3ccccc3)c2C[C@H]2[C@H]3C4=C(C[C@H]([C@H](C#N)N12)N3C)C(=O)C(C)=C(OC)C4=O`, in that order: 0.011 µM and 0.012 µM.
As to `C/C=C(/C)C(=O)OC[C@H]1c2c(O)c(OC)c(C)c(OC(=O)c3cccnc3)c2C[C@H]2[C@H]3C4=C(C[C@H]([C@H](C#N)N12)N3C)C(=O)C(C)=C(OC)C4=O`, the figures for the IC50 with NCI-H460 and with NCI-H292 were 0.02 µM and 0.059 µM, respectively.
For `C/C=C(/C)C(=O)OC[C@H]1c2c(c(O)c(C)c3c2OCO3)C[C@H]2[C@H]3C4=C(C[C@H]([C@H](C#N)N12)N3C)C(=O)C(C)=C(OC)C4=O`, in that order: 0.036 µM and 0.061 µM.
In the case of `C/C=C(/C)C(=O)OC[C@H]1c2c(c(OC(C)=O)c(C)c(OC)c2OC(C)=O)C[C@H]2[C@H]3C4=C(C[C@H]([C@H](C#N)N12)N3C)C(=O)C(C)=C(OC)C4=O`, the IC50 came to 0.025 µM in the assay on NCI-H460 and 0.028 µM in the assay with NCI-H292.
For `C/C=C(/C)C(=O)OC[C@H]1c2c(O)c(OC)c(C)c(OC(=O)[C@H](C)NC(=O)OC(C)(C)C)c2C[C@H]2[C@H]3C4=C(C[C@H]([C@H](C#N)N12)N3C)C(=O)C(C)=C(OC)C4=O`, in that order: 0.016 µM and 0.024 µM.
Turning to `C/C=C(/C)C(=O)OC[C@H]1c2c(O)c(OC)c(C)c(OC(=O)CCCC)c2C[C@H]2[C@H]3C4=C(C[C@H]([C@H](C#N)N12)N3C)C(=O)C(C)=C(OC)C4=O`, the IC50 in the assay on NCI-H460 worked out at 0.026 µM; in the assay with NCI-H292, 0.036 µM.
For `C/C=C(/C)C(=O)OC[C@H]1c2c(O)c(OC)c(C)c(OC(=O)c3cnc4ccccc4c3)c2C[C@H]2[C@H]3C4=C(C[C@H]([C@H](C#N)N12)N3C)C(=O)C(C)=C(OC)C4=O`, in that order: 0.022 µM and 0.111 µM.
For `C/C=C(/C)C(=O)OC[C@H]1c2c(O)c(OC)c(C)c(OC(=O)OC)c2C[C@H]2[C@H]3C4=C(C[C@H]([C@H](C#N)N12)N3C)C(=O)C(C)=C(OC)C4=O`, in that order: 0.014 µM and 0.011 µM.
With `C/C=C(/C)C(=O)OC[C@H]1c2c(O)c(OC)c(C)c(OC(=O)c3ccc(-c4ccccc4)cc3)c2C[C@H]2[C@H]3C4=C(C[C@H]([C@H](C#N)N12)N3C)C(=O)C(C)=C(OC)C4=O`, the IC50 was 0.054 µM in the assay on NCI-H460 and 0.071 µM in the assay with NCI-H292.
The matching figures for `COc1cc2c(cc1O)CCN[C@]21CS[C@@H]2c3c(OC(C)=O)c(C)c4c(c3[C@H](COC1=O)N1[C@@H]2[C@H]2c3c(cc(C)c(OC)c3O)C[C@H]([C@@H]1C#N)N2C)OCO4`: 0.0012 µM and 0.0016 µM.
For `C/C=C(/C)C(=O)OC[C@H]1c2c(O)c(OC)c(C)c(OC(=O)c3ccncc3)c2C[C@H]2[C@H]3C4=C(C[C@H]([C@H](C#N)N12)N3C)C(=O)C(C)=C(OC)C4=O`, in that order: 0.011 µM and 0.02 µM.
On to `C/C=C(/C)C(=O)OC[C@H]1c2c(O)c(OC)c(C)c(OC(=O)CC)c2C[C@H]2[C@H]3C4=C(C[C@H]([C@H](C#N)N12)N3C)C(=O)C(C)=C(OC)C4=O`, for which the IC50 came to 0.0051 µM with NCI-H460 and 0.0023 µM with NCI-H292.
As to `C/C=C(/C)C(=O)OC[C@H]1c2c(O)c(OC)c(C)c(OC(C)=O)c2C[C@H]2[C@H]3C4=C(C[C@H]([C@H](C#N)N12)N3C)C(=O)C(C)=C(OC)C4=O`, the IC50 is 0.0036 µM in the assay with NCI-H460 and 0.003 µM with NCI-H292.
For `C/C=C(/C)C(=O)OC[C@H]1c2c(O)c(OC)c(C)c(OC(=O)CCCCC)c2C[C@H]2[C@H]3C4=C(C[C@H]([C@H](C#N)N12)N3C)C(=O)C(C)=C(OC)C4=O`, in that order: 0.015 µM and 0.016 µM.
The matching figures for `C/C=C(/C)C(=O)OC[C@H]1c2c(O)c(OC)c(C)c(OC(=O)c3ccccn3)c2C[C@H]2[C@H]3C4=C(C[C@H]([C@H](C#N)N12)N3C)C(=O)C(C)=C(OC)C4=O`: 0.026 µM and 0.103 µM.
The matching figures for `COc1cccc2c1C(=O)c1c(O)c3c(c(O)c1C2=O)C[C@@](O)(C(=O)CO)C[C@@H]3O[C@H]1C[C@H](N)[C@H](O)[C@H](C)O1` [DOXORUBICIN]: 0.034 µM and 0.351 µM.
Turning to `C/C=C(/C)C(=O)OC[C@H]1C2=C(C[C@H]3[C@H]4C5=C(C[C@@H]([C@H](C#N)N13)N4C)C(=O)C(C)=C(OC)C5=O)C(=O)C(C)=C(OC)C2=O` [RENIERAMYCIN M], the results for the IC50 with NCI-H460 and in the assay with NCI-H292 were 0.0065 µM and 0.024 µM, respectively.

The record behind these values is ChEMBL document CHEMBL4118046, “Chemistry of Renieramycins. 17. A New Generation of Renieramycins: Hydroquinone 5-O-Monoester Analogues of Renieramycin M as Potential Cytotoxic Agents against Non-Small-Cell Lung Cancer Cells” (J Nat Prod, 2017).
